In ChEMBL document CHEMBL4334446, “Evaluating the effects of fluorine on biological properties and metabolic stability of some antitubulin 3-substituted 7-phenyl-pyrroloquinolinones” (Eur J Med Chem, 2019):

Experiments:
[1] = Metabolic stability in human liver microsomes assessed as parent compound decline at 10 uM incubated for 60 mins in presence of NADPH by HPLC analysis; assay type: ADME, Microsome; details: read-out: Drug degradation
Procedure, shortened: (§1)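 Compound (10 µM) was incubated 0 or 60 min at 37 °C with pooled HLMs (1 mg/mL), with or without 1 mM NADPH, or in buffer only (0.1 M KH2PO4 pH 7.4). Reactions were stopped with ice-cold acetonitrile. Remaining parent was measured by HPLC-fluorescence relative to 0 min; mean ± SD, n = 3.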

[2] = Selectivity ratio of GI50 for PHA-stimulated human PBL cells to GI50 for human Jurkat cells incubated for 72 hrs by MTT assay
Procedure, shortened: (§2)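 Leukemia cells (CEM, DND-41, Jurkat) were grown in RPMI-1640 at 8×10³ cells/well and left 18 h. Donor PBL were gradient-separated, held overnight, and non-adherent cells set at 5×10^5 cells/mL with 2.5 µg/mL PHA. Both were exposed 72 h at 37 °C to graded compound concentrations, read by MTT. The ratio is PBL GI50 over leukemia GI50.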

RS4-11 = assay: Growth inhibition of human RS4:11 cells incubated for 72 hrs by MTT assay; assay type: functional; details: RS4-11, 72 h
Procedure, shortened: (§3)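 Leukemia lines were grown in RPMI-1640; the CEM^Vbl-100 medium also contained 100 ng/mL vinblastine. Cells were seeded at 8 × 10³ per well and left 18 h at 37 °C, 5% CO2. Medium was then replaced with fresh medium holding graded compound concentrations (DMSO stocks), in triplicate, for 72 h. Viability was read by MTT, and GI50 = concentration inhibiting proliferation 50%.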

[3] = Selectivity ratio of GI50 for PHA-stimulated human PBL cells to GI50 for human DND41 cells incubated for 72 hrs by MTT assay; procedure, shortened: as §2
[4] = Selectivity ratio of GI50 for human PBL cells to GI50 for human Jurkat cells incubated for 72 hrs by MTT assay
Procedure, shortened: as §2, with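 “overnight in RPMI-1640/10% FBS,” for “overnight,”, “without PHA (resting).” for “with 2.5 µg/mL PHA.”, “h” for “h at 37 °C”, “graded” for “graded compound”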

CCRF-CEM = assay: Growth inhibition of human CEM cells incubated for 72 hrs by MTT assay; assay type: functional; procedure, shortened: as §3
[5] = Selectivity ratio of GI50 for human PBL cells to GI50 for human CEM cells incubated for 72 hrs by MTT assay; assay type: functional
Procedure, shortened: as §2, with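 “overnight in RPMI-1640/10% FBS,” for “overnight,”, “without PHA (resting).” for “with 2.5 µg/mL PHA.”, “h” for “h at 37 °C”, “graded” for “graded compound”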

HL-60 = assay: Growth inhibition of human HL60 cells incubated for 72 hrs by MTT assay; assay type: functional; details: HL-60, 72 h; procedure, shortened: as §3
HeLa = assay: Growth inhibition of human HeLa cells incubated for 72 hrs by MTT assay; assay type: functional
[6] = Selectivity ratio of GI50 for PHA-stimulated human PBL cells to GI50 for human CEM cells incubated for 72 hrs by MTT assay; procedure, shortened: as §2
[7] = Metabolic stability in human liver microsomes assessed as parent compound decline at 10 uM incubated for 60 mins in absence of NADPH by HPLC analysis; assay type: ADME, Microsome; details: read-out: Drug degradation; procedure, shortened: as §1
Jurkat = assay: Growth inhibition of human Jurkat cells incubated for 72 hrs by MTT assay; assay type: functional; procedure, shortened: as §3
MCF7 = assay: Growth inhibition of human MCF7 cells incubated for 72 hrs by MTT assay; assay type: functional; details: MCF7, 72 h
[8] = Growth inhibition of human PBL cells incubated for 72 hrs by MTT assay; assay type: cell-based; details: PBL cells (peripheral blood lymphocytes)
Procedure, shortened: (§4)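 PBL from healthy donors were isolated on a Lymphoprep gradient, held overnight in RPMI-1640 with 10% FBS, and the non-adherent cells resuspended at 5 × 10^5 cells/mL. Proliferating cultures got 2.5 µg/mL PHA; resting cultures got none. Compound was added at several concentrations for 72 h and viability read by MTT. GI50 reported as mean ± SEM of three experiments.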

[9] = Growth inhibition of PHA-stimulated human PBL cells incubated for 72 hrs by MTT assay; assay type: cell-based; details: PHA-stimulated PBL cells (peripheral blood lymphocytes); procedure, shortened: as §4
[10] = Selectivity ratio of GI50 for human PBL cells to GI50 for human DND41 cells incubated for 72 hrs by MTT assay
Procedure, shortened: as §2, with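 “overnight in RPMI-1640/10% FBS,” for “overnight,”, “without PHA (resting).” for “with 2.5 µg/mL PHA.”, “h” for “h at 37 °C”, “graded” for “graded compound”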

[11] = Growth inhibition of multidrug-resistant human CEM/VBL100 cells incubated for 72 hrs by MTT assay; assay type: functional; details: CEM/VBL100, 72 h; procedure, shortened: as §3
HT-29 = assay: Growth inhibition of human HT-29 cells incubated for 72 hrs by MTT assay; assay type: functional; details: HT-29, 72 h
[12] = Metabolic stability in human liver microsomes at 10 uM incubated for 15 mins in presence of NADPH and non-selective CYP inhibitor quercetin by HPLC analysis; assay type: ADME, Microsome; details: 0.25 h
Procedure, shortened: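 Compound (10 µM) was incubated 0 and 15 min at 37 °C with pooled HLMs and 1 mM NADPH in 0.1 M KH2PO4 pH 7.4, with or without 100 µM quercetin. Parent remaining was measured by HPLC-fluorescence relative to 0 min; mean ± SD, n = 3.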

[13] = Stability in phosphate buffer at pH 7.4 at 10 uM incubated for 30 mins by HPLC analysis; assay type: physicochemical; details: pH 7.4, 0.5 h
Procedure, shortened: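 No microsomes or NADPH: compound (10 μM final) held in 0.1 M KH₂PO₄ pH 7.4 at 37 °C. Samples taken at 0 and 30 min, quenched with ice-cold acetonitrile, centrifuged, analysed by HPLC with fluorescence detection. Percent parent remaining relative to 0 min; mean ± SD, n = 3.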

Tubulin = Tubulin (Bos taurus, UniProt Q6B856+Q862L2+Q862F3); assay: Inhibition of bovine brain tubulin polymerization preincubated for 15 mins followed by GTP addition and measured for 20 mins by turbidimetry-based spectrophotometric method
Procedure, shortened: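 Bovine brain tubulin (10 µM) was preincubated with varying compound concentrations in 0.8 M monosodium glutamate, pH 6.6, for 15 min at 30 °C, then cooled to 0 °C. GTP was added to 0.4 mM final and the mix warmed to 30 °C. Turbidity was followed at 350 nm. IC50 = concentration inhibiting extent of assembly 50% after 20 min.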

MDA-MB-231 = assay: Growth inhibition of human MDA-MB-231 cells incubated for 72 hrs by MTT assay; assay type: functional; details: MDA-MB-231, 72 h
[14] = Growth inhibition of human DND41 cells incubated for 72 hrs by MTT assay; assay type: functional; details: DND41, 72 h; procedure, shortened: as §3
A2058 = assay: Growth inhibition of human A2058 cells incubated for 72 hrs by MTT assay; assay type: functional; details: A2058, 72 h
Tubulin (Bos taurus) = Tubulin (Bos taurus) (UniProt Q6B856+Q862L2+Q862F3); assay: Inhibition of [3H]colchicine binding to bovine brain tubulin at 5 uM relative to control
Procedure, shortened: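 Bovine brain tubulin at 1 µM was incubated with 5 µM [3H]colchicine and the test compound at 5 µM. Inhibition of colchicine binding was measured relative to a control.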

A-375 = assay: Growth inhibition of human A375 cells incubated for 72 hrs by MTT assay; assay type: functional; details: A-375, 72 h
MDA-MB-468 = assay: Growth inhibition of human MDA-MB-468 cells incubated for 72 hrs by MTT assay; assay type: functional; details: MDA-MB-468, 72 h
[15] = Metabolic stability in human liver microsomes assessed as half life at 10 uM incubated for 30 mins in presence of NADPH by HPLC analysis; assay type: ADME, Microsome
Procedure, shortened: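 Compound (10 µM) was incubated at 37 °C with 0.5 mg/mL pooled HLMs and 1 mM NADPH in 0.1 M KH2PO4 pH 7.4, sampled at 0, 2, 5, 15 and 30 min. Controls without NADPH, or buffer only, ran 0 and 30 min. Parent was quantified by HPLC-fluorescence as % of the 0 min level, n = 3. t1/2 = 0.693/k, with k from regression of ln % remaining versus time.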

[16] = Time-dependent metabolic stability in human liver microsomes at 10 uM incubated for 30 mins in presence of NADPH by HPLC analysis; assay type: ADME, Microsome; details: 0.5 h
Procedure, shortened: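 Pooled mixed-gender HLMs (0.5 mg/mL) plus 1 mM NADPH in 0.1 M KH₂PO₄ pH 7.4, compound 10 μM final, 37 °C. Reaction started with microsomes after 3-min equilibration. Stopped with ice-cold acetonitrile at 0, 2, 5, 15, 30 min, then HPLC-fluorescence of supernatant. Percent remaining vs 0 min (mean ± SD, n = 3). Half-life = 0.693/k from linear regression of Ln % remaining vs time.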

[17] = Metabolic stability in human liver microsomes at 10 uM incubated for 30 mins in phosphate buffer at pH 7.4 by HPLC analysis; assay type: ADME, Microsome; details: pH 7.4, 0.5 h
Procedure, shortened: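 Test compound (10 μM, final) incubated at 37 °C with pooled mixed-gender HLMs (0.5 mg/mL) in 0.1 M KH₂PO₄ pH 7.4 without NADPH. Sampled at 0 and 30 min, quenched with ice-cold acetonitrile, centrifuged, supernatant analysed by HPLC with fluorescence detection (ex 344/em 493 nm). Percent remaining calculated from peak area relative to 0 min; mean ± SD, n = 3.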

SMILES	GI50 (RS4-11) [nM]	GI50 (HL-60) [nM]	GI50 (HeLa) [nM]	GI50 (Jurkat) [nM]	GI50 (MCF7) [nM]	GI50 (HT-29) [nM]	GI50 (MDA-MB-231) [nM]	GI50 [14] [nM]	GI50 (A2058) [nM]	GI50 (A-375) [nM]	GI50 (MDA-MB-468) [nM]	other results
O=C(c1ccccc1)n1ccc2c3c(=O)cc(-c4ccccc4)[nH]c3ccc21	0.3	2	0.2	16	0.2	0.1						metabolised at 1 h, 10 µM [1]: 20%; RatioGI50 [2]: 10000 - 30000; RatioGI50 [3]: 10000 - 30000; RatioGI50 [4]: 10000 - 30000; GI50 (CCRF-CEM): 2.5 nM; RatioGI50 [5]: 10000 - 30000; RatioGI50 [6]: 10000 - 30000; metabolised at 1 h, 10 µM [7]: 20%; GI50 at 72 h [8]: > 100000 nM; GI50 at 72 h [9]: 2700 nM; RatioGI50 [10]: 10000 - 30000; GI50 [11]: 3.1 nM
CCn1ccc2c3c(=O)cc(-c4ccc(F)cc4)[nH]c3ccc21	293	1440	340	334	51.3	447	206	477	1180	69.8	43	Stability [12]: Stable; Stability [13]: Stable; IC50 (Tubulin): 3700 nM; inhibition (Tubulin (Bos taurus)): 12%; half-life at 10 µM [15]: 10.6 min; Stability [16]: Unstable; Stability [17]: Stable
O=C(Oc1cc(-c2ccccc2)nc2ccc3[nH]ccc3c12)c1ccccc1F	697	2310	501	324	3460	216	5590	2420	1490	2550	1320	
